Test results: paper PMC11452492 (Nature Communications, 2024)

How the values were obtained:
[1] = system: p38-mediated MK2 phosphorylation; assay: phospho-MK2 western blot in HEK293T MKK6EE cells; assay type: cell-based, human; conditions: doxycycline, JNK inhibitors 3 μM
Outline: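 HEK293T MKK6EE cells allow p38-specific activation through doxycycline-inducible expression of constitutively active MKK6EE. Phospho-MK2 was read by western blot with a fluorescent secondary antibody and infrared imaging. α-Tubulin served as load control, and anti-FLAG monitored transgene expression.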

[2] = system: JNK mediated c-Jun phosphorylation; assay: sorbitol stimulated c-Jun phosphorylation, western blot, HEK293T cells; assay type: cell-based, human; conditions: sorbitol 15 min, inhibitor 1 µM added 2 h before
Outline: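 HEK293T cells seeded at 50,000/well and grown to confluence (~24 h) in DMEM with 10% FBS, then serum-starved 16 h. Inhibitor in 50% DMSO added 2 h before 0.35 M sorbitol for 15 min; final DMSO 0.1%, with a DMSO-only control. Cells chilled on ice, pelleted, washed in cold PBS and lysed in SDS loading buffer. Lysates run on 10% Tris-glycine gels and blotted to nitrocellulose for phospho-JNK and phospho-c-Jun.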

[3] = metabolic stability in rat primary hepatocytes; assay type: in vitro ADME
Outline: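 Hepatocytes were isolated from male Wistar rats by collagenase perfusion. Test compound from DMSO was added to 1 or 10 μM final (0.1% DMSO) in William's E:Ham's F12 (1:1) medium. Samples were taken at 0–240 min, quenched with ice-cold acetonitrile, and parent compound was quantified by LC-MS/MS. A cell-free medium control was included. Clint came from parent loss; ClH and extraction ratio were predicted from Clint, with cut-offs of 0.3 and 0.7.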

[4] = stability in rat blood plasma; assay type: in vitro ADME; conditions: up to 120 min
Outline: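 Test compound from DMSO was added to male Wistar rat blood plasma at 1 or 10 μM final. Samples were taken at 0, 10, 20, 30, 60 and 120 min, quenched with ice-cold acetonitrile, and centrifuged. Parent compound was quantified by LC-MS/MS, and t1/2 was calculated from its decline.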

[5] = system: JNK mediated c-Jun(Ser73) phosphorylation; assay: quantitative western blot p-c-Jun; assay type: cell-based, human
Outline: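 SH-SY5Y cells carry a Tet-ON-inducible MKK7–MLK3 kinase-domain chimera and were kept in DMEM F12 + 1% FBS. Cells received 2 or 3 μg/mL doxycycline together with test compound. Lysates were taken after 6 h (2 or 6 h in blots) for quantitative western blot of p-c-Jun(Ser73), with α-tubulin as load control. Normalized signal was fitted to a dose-response function for EC50. Blots are representative of two independent experiments.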

[6] = LC-MS of GSH adduct formation; assay type: physicochemical; conditions: 10 mM GSH, electrospray mass spectrometry
Outline: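 Mass analysis of glutathione adducts by LC-MS with electrospray ionisation. Linear gradient from 10% to 55% eluent B over 12 min, then 95% B, returning to 10% B by 18 min. Flow 0.4 ml/min, column at 40 °C. Source 350 °C, spray voltage 5500 V, declustering potential 80 V. Raw spectra deconvoluted to neutral molecular masses.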

[7] = molecular target: JNK1 WT (Homo sapiens, UniProt P45983); assay: SPR kinetic binding, wild-type JNK1 surface
[8] = molecular target: JNK1 C116S mutant (Homo sapiens, UniProt P45983, C116S); assay type: binding; conditions: repeat experiment, 100, 300, 1000 nM on JNK C116S surface
[9] = molecular target: JNK1 (Homo sapiens, UniProt P45983); assay: in vitro JNK1 PhALC kinase assay; assay type: biochemical
JNK1, sequence (P45983 1-384 isoform P45983-3): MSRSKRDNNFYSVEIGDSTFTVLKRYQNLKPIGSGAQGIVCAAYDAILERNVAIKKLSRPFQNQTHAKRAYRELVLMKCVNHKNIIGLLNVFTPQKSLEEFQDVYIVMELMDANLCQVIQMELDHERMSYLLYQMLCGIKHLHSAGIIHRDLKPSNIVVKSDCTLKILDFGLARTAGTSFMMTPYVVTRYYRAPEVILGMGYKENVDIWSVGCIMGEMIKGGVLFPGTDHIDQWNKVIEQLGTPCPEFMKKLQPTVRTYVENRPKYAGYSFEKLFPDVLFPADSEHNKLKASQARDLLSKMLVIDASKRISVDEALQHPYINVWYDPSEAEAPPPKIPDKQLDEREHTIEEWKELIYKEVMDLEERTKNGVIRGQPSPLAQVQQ

JNK1 WT, sequence (P45983 1-384 isoform P45983-3): as above
JNK1 C116S mutant, sequence (P45983 1-384 isoform P45983-3 C116S): as the sequence (P45983 1-384 isoform P45983-3) above, with C116S counted along it

Cc1cc(NC(=O)c2cccc(NC(=O)/C=C/CN(C)C)c2)ccc1Nc1nccc(-c2cccnc2)n1 [JNK-IN-8]
effect on p38-mediated MK2 phosphorylation [1]: do not affect
effect on c-Jun phosphorylation [2]: efficiently blocked JNK mediated c-Jun phosphorylation
hepatic extraction (class) ([3]; cut-off 0.3 low/intermediate, 0.7 intermediate/high): low
in vivo hepatic clearance (ClH), predicted ([3]; predicted from Clint measured in rat primary hepatocyte cultures): 10.1 mL/min/kg
half-life / stability in plasma [4]: stable
Western blot p-c-Jun(Ser73) EC50/IC50 ([5]; SH-SY5Y MKK7 ACT cells, 6 h DOX stimulation): ~ 0.7 μM
effect on c-Jun(Ser73) phosphorylation ([5]; SH-SY5Y MKK7 ACT, 2 or 6 h DOX, inhibitor 50 nM or 1 µM): can block c-Jun phosphorylation
GSH adduct formation [6]: irreversible covalent adduct formation with GSH
k3, new experiment calculated with the newly determined k1, k2 ([7]; 1, 3, 15 nM on JNK WT surface): 0.03454 s⁻¹
k3, parallel measurement ([7]; new experiment (for CA-IN-8: a, 15, 40, 70 nM) on JNK WT surface): 0.03181 s⁻¹
k1, parallel measurement [8]: 1492000 M⁻¹ s⁻¹
k2, parallel measurement [8]: 0.1676 s⁻¹

CC(=O)Nc1cccc(C(=O)Nc2ccc(Nc3nccc(-c4cccnc4)n3)c(C)c2)c1 [IN-8a]
IC50 [9]: 5.33 ± 0.232 µM
